This note sets out measurements from PubChem BioAssay.

The source made the active and inactive calls.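 How the source made its calls, unless noted: active means GFP response above 150% of the DMSO level; inconclusive means fewer than 70 events counted for a yeast strain; inactive means the rest.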

A short description of experiment [1]: hit retest on RPL19A-GFP reporter strain – cell-based, S. cerevisiae, flow cytometry, cherry picks, mother/daughter gates, confirmation (AID 2270;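 active means GFP response below 50% of the DMSO control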). The following applies: 3 h, at 10 µM, stronger effect = lower value, 100 = same GFP as DMSO wells.
A short description of experiment [2]: yeast TOR pathway reporter LAP4-GFP change – cell-based, cherry picks, flow cytometry, mother/daughter gates, confirmation (AID 2271;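 active means GFP response above 150% of the DMSO control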;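 further: ratio of sample to DMSO plate mean so 100% equals DMSO level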). The following applies: S. cerevisiae LAP4-GFP strain, 3 h, at 10 µM, stronger effect = higher value, 100 means same as DMSO control. In short, it runs like this: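 Material: Alexa Fluor 633-labelled Saccharomyces cerevisiae GFP-fusion strain, single-plex | Amount: Yeast cells seeded at OD600 of 0.2 | Buffer or medium: SC growth medium | Schedule: 3 h exposure, 30 °C | Measured by: HT flow cytometry, GFP fluorescence channel | Evaluation: % GFP response vs DMSO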
For orientation: A flow cytometer gives signals particle by particle.

Experiment [3] is described as follows: TOR pathway reporter MEP2-GFP, retest of hits – S. cerevisiae, flow cytometry GFP, cherry picks, confirmation (AID 2272;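 active means GFP response above 150% of the DMSO control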;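 further: ratio of well signal to plate DMSO mean so 100% equals DMSO level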). The settings on record: S. cerevisiae MEP2-GFP strain, 3 h, at 10 µM, stronger effect = higher value.
Experiment [4] can be described thus: yeast AGP1-GFP fluorescence change, single-dose – cell-based, flow cytometry, S. cerevisiae, cherry picks, confirmation (AID 2273).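 Further: median GFP channel fluorescence over the whole cell population gate.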 The settings on record: S. cerevisiae AGP1-GFP strain, 3 h, at 10 µM.
Experiment [5] can be described thus: TOR pathway CIT2 reporter hit retest – S. cerevisiae, GFP fusion, cherry picks, mother/daughter gates, confirmation (AID 2274). The following applies: S. cerevisiae CIT2-GFP strain, flow cytometry, 3 h, at 10 µM, stronger effect = higher value.
[6] abbreviates: measured here: daughter cell gate.
Where [7] appears, read: measured here: mother cell gate.
Setting [8] is: measured here: daughter cell gate response.
Setting [9] is: measured here: mother cell gate response.

Turning to `CCCc1[nH]nc2c1C(c1ccc(OC)c(Cn3nc(C)c(Br)c3C)c1)C(C#N)=C(N)O2` (stereo not drawn), the GFP response vs DMSO is 95% (inactive) in experiment [1], 94.2% in experiment [1] (setting [6]), 96.2% in experiment [1] (setting [7]) and 99.5% (inactive) in experiment [3]. Besides, the GFP response relative to DMSO was 97.7% (inactive) in experiment [2], 97.9% in experiment [2] (setting [8]) and 98.5% in experiment [2] (setting [9]). For the same compound, the GFP response, % of DMSO is 99.3% (inactive) in experiment [4], 97.8% (inactive) in experiment [5], 98.3% in experiment [5] (setting [6]) and 95.6% in experiment [5] (setting [7]).
As to `S=C(Nc1ccc(Cl)cc1)Nc1ccc2cn[nH]c2c1`, the GFP response vs DMSO in experiment [1] was 93.9% (inactive); in experiment [1] (setting [6]) it was 96.3%; in experiment [1] (setting [7]), 93.3%; in experiment [3] it was 101% (inactive). In addition, the GFP response relative to DMSO was 106% (inactive) in experiment [2], 108% in experiment [2] (setting [8]) and 105% in experiment [2] (setting [9]). Further, the GFP response, % of DMSO was 104% (inactive) in experiment [4], 103% (inactive) in experiment [5], 100% in experiment [5] (setting [6]) and 104% in experiment [5] (setting [7]).
Take `Cc1nnc(NC(=O)c2csc3c2CCC(C)C3)s1` (stereo not drawn): the GFP response vs DMSO in experiment [1] was 91.5% (inactive); in experiment [1] (setting [6]), 87.2%; in experiment [1] (setting [7]) it was 93.3%; in experiment [3] it was 93.5% (inactive). Besides, the GFP response relative to DMSO in experiment [2] is 117% (inactive); in experiment [2] (setting [8]) it was 110%; in experiment [2] (setting [9]), 124%. For the same compound, the GFP response, % of DMSO is 93% (inactive) in experiment [4], 78.2% (inactive) in experiment [5], 76.8% in experiment [5] (setting [6]) and 77.3% in experiment [5] (setting [7]).
In the case of `Cc1ccc(/C=N/NC(=O)c2ccccn2)s1`, the GFP response vs DMSO in experiment [1] is 99.2% (inactive); in experiment [1] (setting [6]), 97.1%; in experiment [1] (setting [7]), 97%; in experiment [3], 101% (inactive). Moreover, the GFP response relative to DMSO in experiment [2] is 99.5% (inactive); in experiment [2] (setting [8]) it was 95.9%; in experiment [2] (setting [9]) it was 99.4%. Further, the GFP response, % of DMSO in experiment [4] is 95.1% (inactive); in experiment [5], 94.4% (inactive); in experiment [5] (setting [6]), 93.8%; in experiment [5] (setting [7]) it was 94.4%.
`CCCCN(CCCC)S(=O)(=O)c1ccc(C(=O)Nc2nnc(COC)o2)cc1`: the GFP response vs DMSO was 106% (inactive) in experiment [1], 106% in experiment [1] (setting [6]), 103% in experiment [1] (setting [7]) and 149% (inactive) in experiment [3]. Besides, the GFP response relative to DMSO in experiment [2] is 131% (inactive); in experiment [2] (setting [8]), 140%; in experiment [2] (setting [9]), 126%. For the same compound, the GFP response, % of DMSO in experiment [4] was 106% (inactive); in experiment [5] it was 100% (inactive); in experiment [5] (setting [6]), 103%; in experiment [5] (setting [7]), 101%.
Take `Clc1ccc(-n2nnnc2Sc2ncnc3sccc23)cc1`: the GFP response vs DMSO in experiment [1] was 100% (inactive); in experiment [1] (setting [6]) it was 98.4%; in experiment [1] (setting [7]), 98.8%; in experiment [3], 131% (inactive). Moreover, the GFP response relative to DMSO in experiment [2] is 131% (inactive); in experiment [2] (setting [8]), 123%; in experiment [2] (setting [9]) it was 130%. Further, the GFP response, % of DMSO in experiment [4] was 115% (inactive); in experiment [5], 106% (inactive); in experiment [5] (setting [6]), 105%; in experiment [5] (setting [7]), 105%.
Consider `O=c1cnnc(SCc2ccc([N+](=O)[O-])cc2)[nH]1`, for which the GFP response vs DMSO in experiment [1] is 97.4% (inactive); in experiment [1] (setting [6]), 99.1%; in experiment [1] (setting [7]), 96.2%; in experiment [3], 105% (inactive). Further, the GFP response relative to DMSO in experiment [2] is 102% (inactive); in experiment [2] (setting [8]) it was 101%; in experiment [2] (setting [9]) it was 100%. The GFP response, % of DMSO in experiment [4] was 96% (inactive); in experiment [5], 98.3% (inactive); in experiment [5] (setting [6]), 99.1%; in experiment [5] (setting [7]), 98.5%.
For the compound `COc1ccc(NC(=S)N2CCC(c3ccccc3)C2)cc1` (stereo not drawn), the GFP response vs DMSO is 103% (inactive) in experiment [1], 98.8% in experiment [1] (setting [6]), 98% in experiment [1] (setting [7]) and 101% (inactive) in experiment [3]. For the same compound, the GFP response relative to DMSO in experiment [2] is 97% (inactive); in experiment [2] (setting [8]) it was 95.9%; in experiment [2] (setting [9]) it was 97.3%. The GFP response, % of DMSO in experiment [4] is 98.6% (inactive); in experiment [5], 97.3% (inactive); in experiment [5] (setting [6]), 93.8%; in experiment [5] (setting [7]), 94.4%.
Turning to `CCOc1cc(/C=N/Nc2nc(C)cc(=O)[nH]2)ccc1O`, the GFP response vs DMSO in experiment [1] was 102% (inactive); in experiment [1] (setting [6]), 102%; in experiment [1] (setting [7]) it was 100%; in experiment [3], 104% (inactive). Besides, the results for the GFP response relative to DMSO in experiment [2], in experiment [2] (setting [8]) and in experiment [2] (setting [9]) were 89% (inactive), 87.9% and 90.1%, respectively. The GFP response, % of DMSO in experiment [4] was 100% (inactive); in experiment [5], 106% (inactive); in experiment [5] (setting [6]), 106%; in experiment [5] (setting [7]) it was 103%.
Consider `COc1ccccc1N=Cc1nc(-c2ccccc2)oc1OC(C)=O`, for which the GFP response vs DMSO in experiment [1] was 98.2% (inactive); in experiment [1] (setting [6]), 96.9%; in experiment [1] (setting [7]) it was 98.3%; in experiment [3] it was 101% (inactive). The GFP response relative to DMSO is 103% (inactive) in experiment [2], 101% in experiment [2] (setting [8]) and 106% in experiment [2] (setting [9]). For the same compound, the GFP response, % of DMSO was 70.7% (inactive) in experiment [4], 90.1% (inactive) in experiment [5], 88.4% in experiment [5] (setting [6]) and 90.7% in experiment [5] (setting [7]).
`Cc1nnc(NC(=O)c2ccc(S(=O)(=O)N3CCCCCC3)cc2)o1`: the GFP response vs DMSO was 99.4% (inactive) in experiment [1], 99.3% in experiment [1] (setting [6]), 100% in experiment [1] (setting [7]) and 101% (inactive) in experiment [3]. The GFP response relative to DMSO is 97% (inactive) in experiment [2], 97.5% in experiment [2] (setting [8]) and 97.3% in experiment [2] (setting [9]). The GFP response, % of DMSO in experiment [4] is 99% (inactive); in experiment [5], 100% (inactive); in experiment [5] (setting [6]), 103%; in experiment [5] (setting [7]), 96.8%.
Regarding `CCCc1[nH]nc2c1C(c1ccc(OC(=O)c3ccco3)cc1)C(C#N)=C(N)O2` (stereo not drawn), the GFP response vs DMSO in experiment [1] is 99.9% (inactive); in experiment [1] (setting [6]), 101%; in experiment [1] (setting [7]) it was 101%; in experiment [3], 124% (inactive). In addition, the GFP response relative to DMSO in experiment [2] was 91.9% (inactive); in experiment [2] (setting [8]), 92.2%; in experiment [2] (setting [9]), 91.6%. Also, the GFP response, % of DMSO in experiment [4] was 102% (inactive); in experiment [5] it was 105% (inactive); in experiment [5] (setting [6]), 108%; in experiment [5] (setting [7]) it was 105%.
As for `O=C(NCCCSc1ccccc1)c1cc(Cl)ccc1O`, the GFP response vs DMSO is 100% (inactive) in experiment [1], 98% in experiment [1] (setting [6]), 102% in experiment [1] (setting [7]) and 104% (inactive) in experiment [3]. Further, the GFP response relative to DMSO in experiment [2] was 108% (inactive); in experiment [2] (setting [8]), 104%; in experiment [2] (setting [9]) it was 110%. Also, the GFP response, % of DMSO is 90.5% (inactive) in experiment [4], 96.4% (inactive) in experiment [5], 96.4% in experiment [5] (setting [6]) and 94.5% in experiment [5] (setting [7]).
